Laboratory results reported in PubChem BioAssay AID651708 (Sanford-Burnham Center for Chemical Genomics, 2012).
pIC50: −log10 of the molar value. Activity calls are given as the source filed them.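 Rule for the calls: active = compound with IC50 above 30 µM at both the APJ and CCR6 off-target receptors, and at most 10 µM at CXCR6; inactive = the rest.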

Experiments:
Assay in all cases: GPCR panel antagonist activity incl. apelin receptor – cell-based, CHO-K1 PathHunter beta-arrestin, luminescence, set 3, selectivity assay for CXCR6 antagonist project, profiling panel (AID 651708)
[1] = target: Apelin receptor (Homo sapiens) (UniProt P35414); settings: antagonist mode, APJ; for IC50: mean of runs
Sequence of Apelin receptor (Homo sapiens) (P35414 whole entry, looked up): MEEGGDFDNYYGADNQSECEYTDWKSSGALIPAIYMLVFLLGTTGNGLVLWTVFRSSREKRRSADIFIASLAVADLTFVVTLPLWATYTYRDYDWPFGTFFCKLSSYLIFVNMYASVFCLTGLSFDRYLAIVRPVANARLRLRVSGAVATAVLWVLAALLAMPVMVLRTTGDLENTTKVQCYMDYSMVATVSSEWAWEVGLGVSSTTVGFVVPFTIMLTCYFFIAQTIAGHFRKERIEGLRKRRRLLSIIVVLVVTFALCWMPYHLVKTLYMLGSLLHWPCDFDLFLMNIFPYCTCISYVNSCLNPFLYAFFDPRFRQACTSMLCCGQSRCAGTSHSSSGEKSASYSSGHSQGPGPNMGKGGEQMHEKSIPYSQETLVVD
In short: (§1)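 test system = CHO-K1 PathHunter β-arrestin cell lines for APJ, CCR6 or CXCR6 | reagent = APJ 10 nM Apelin-13, CCR6 14 nM CCL20, CXCR6 CXCL16 | measured by = β-arrestin recruitment luminescence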

[2] = target: C-X-C chemokine receptor type 6 (Homo sapiens) (UniProt O00574); settings: antagonist mode
Sequence of C-X-C chemokine receptor type 6 (Homo sapiens) (O00574 whole entry, looked up): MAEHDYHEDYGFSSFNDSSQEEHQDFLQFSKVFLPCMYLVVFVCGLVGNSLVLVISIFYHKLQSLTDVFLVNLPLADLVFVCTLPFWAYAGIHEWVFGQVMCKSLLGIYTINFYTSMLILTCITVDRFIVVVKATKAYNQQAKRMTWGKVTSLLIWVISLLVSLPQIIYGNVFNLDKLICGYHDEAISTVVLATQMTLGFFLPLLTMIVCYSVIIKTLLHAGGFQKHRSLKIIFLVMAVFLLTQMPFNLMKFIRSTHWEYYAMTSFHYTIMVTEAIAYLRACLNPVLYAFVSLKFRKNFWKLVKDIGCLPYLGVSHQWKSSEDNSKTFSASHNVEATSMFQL
In short: as §1

[3] = target: C-C chemokine receptor type 6 (Homo sapiens) (UniProt P51684); settings: antagonist mode; for IC50: CCR6, mean of runs
Sequence of C-C chemokine receptor type 6 (Homo sapiens) (P51684 whole entry, looked up): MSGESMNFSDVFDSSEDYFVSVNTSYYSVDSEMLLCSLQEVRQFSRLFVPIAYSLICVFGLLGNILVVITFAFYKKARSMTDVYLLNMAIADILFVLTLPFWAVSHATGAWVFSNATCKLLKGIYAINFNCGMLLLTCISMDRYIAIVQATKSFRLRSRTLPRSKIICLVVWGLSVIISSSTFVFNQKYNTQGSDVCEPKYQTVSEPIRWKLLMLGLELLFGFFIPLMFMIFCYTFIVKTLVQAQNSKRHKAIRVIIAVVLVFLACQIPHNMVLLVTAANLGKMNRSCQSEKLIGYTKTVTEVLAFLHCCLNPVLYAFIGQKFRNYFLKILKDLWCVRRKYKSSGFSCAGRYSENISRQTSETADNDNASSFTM
In short: as §1

Row | Compound | IC50 [1] | pIC50 ([1]; run 1) | pIC50 ([1]; run 2) | IC50 ([2]; CXCR6, mean of runs) | pIC50 ([2]; CXCR6, run 1) | pIC50 ([2]; CXCR6, run 2) | IC50 [3] | pIC50 ([3]; CCR6, run 1) | pIC50 ([3]; CCR6, run 2) | pIC50 ([2]; CXCR6, mean of runs)
1 | COc1ccc(C(=O)NC2CC3CCCC(C2)N3CC(=O)Nc2ccccc2)cc1 (centres undefined) | > 79 µM (inactive) | < 4.10 | < 4.10 | > 79 µM (inactive) | < 4.10 | < 4.10 | > 79 µM (inactive) | < 4.10 | < 4.10 | 
2 | COc1ccc(C(=O)NC2CC3CCCC(C2)N3CC(=O)Nc2ccccc2)cc1OC (centres undefined) | > 79 µM (inactive) | < 4.10 | < 4.10 | > 79 µM (inactive) | < 4.10 | < 4.10 | > 79 µM (inactive) | < 4.10 | < 4.10 | 
3 | COc1ccc(NC(=O)CN2C3CCCC2CC(NC(=O)c2cc(OC)c(OC)c(OC)c2)C3)cc1 (centres undefined) | > 79 µM (inactive) | < 4.10 | < 4.10 | inactive | 4.91 | 4.58 | > 79 µM (inactive) | < 4.10 | < 4.10 | 
4 | COc1cccc(C(=O)NC2CC3CCCC(C2)N3CC(=O)Nc2ccc(F)cc2)c1 (centres undefined) | > 79 µM (inactive) | < 4.10 | < 4.10 | > 79 µM (inactive) | < 4.10 | < 4.10 | > 79 µM (inactive) | < 4.10 | < 4.10 | 
5 | COc1ccc(C(=O)NC2CC3CCCC(C2)N3CC(=O)Nc2ccc(Cl)cc2)cc1 (centres undefined) | > 79 µM (inactive) | < 4.10 | < 4.10 | > 79 µM (inactive) | < 4.10 | < 4.10 | > 79 µM (inactive) | < 4.10 | < 4.10 | 
6 | COc1cc(OC)cc(C(=O)NC2CC3CCCC(C2)N3CC(=O)Nc2ccc(Cl)cc2)c1 (centres undefined) | > 79 µM (inactive) | < 4.10 | < 4.10 | > 79 µM (inactive) | < 4.10 | < 4.10 | > 79 µM (inactive) | < 4.10 | < 4.10 | 
7 | O=C(CN1C2CCCC1CC(NC(=O)c1ccc3c(c1)OCO3)C2)Nc1ccccc1 (centres undefined) | > 79 µM (inactive) | < 4.10 | < 4.10 | > 79 µM (inactive) | < 4.10 | < 4.10 | > 79 µM (inactive) | < 4.10 | < 4.10 | 
8 | COc1ccc(C(=O)NC2CC3CCCC(C2)N3CC(=O)Nc2ccc(Cl)cc2)cc1OC (centres undefined) | > 79 µM (inactive) | < 4.10 | < 4.10 | > 79 µM (inactive) | < 4.10 | < 4.10 | > 79 µM (inactive) | < 4.10 | < 4.10 | 
9 | COc1cc(OC)cc(C(=O)NC2CC3CCCC(C2)N3CC(=O)Nc2ccc(C)cc2)c1 (centres undefined) | > 79 µM (inactive) | < 4.10 | < 4.10 | > 79 µM (inactive) | < 4.10 | < 4.10 | > 79 µM (inactive) | < 4.10 | < 4.10 | 
10 | COc1ccc(NC(=O)CN2C3CCCC2CC(NC(=O)c2ccc4c(c2)OCO4)C3)cc1 (centres undefined) | > 79 µM (inactive) | < 4.10 | < 4.10 | > 79 µM (inactive) | < 4.10 | < 4.10 | > 79 µM (inactive) | < 4.10 | < 4.10 | 
11 | O=C(CN1C2CCCC1CC(NC(=O)c1ccc3c(c1)OCO3)C2)Nc1ccc(F)cc1 (centres undefined) | > 79 µM (inactive) | < 4.10 | < 4.10 | > 79 µM (inactive) | < 4.10 | < 4.10 | > 79 µM (inactive) | < 4.10 | < 4.10 | 
12 | COc1cc(C(=O)NC2CC3CCCC(C2)N3CC(=O)Nc2ccc(C)cc2)cc(OC)c1OC (centres undefined) | > 79 µM (inactive) | < 4.10 | < 4.10 |  | 5.27 | 5.22 | > 79 µM (inactive) | < 4.10 | < 4.10 | 5.24
13 | COc1ccccc1NC(=O)CN1C2CCCC1CC(NC(=O)c1cc(OC)c(OC)c(OC)c1)C2 (centres undefined) |  | < 4.10 | 4.60 |  | 5.74 | 5.68 | > 79 µM (inactive) | < 4.10 | < 4.10 | 5.71
14 | COc1cc(OC)cc(C(=O)NC2CC3CCCC(C2)N3CC(=O)Nc2ccccc2)c1 (centres undefined) |  | < 4.10 | 4.95 | > 79 µM (inactive) | < 4.10 | < 4.10 | > 79 µM (inactive) | < 4.10 | < 4.10 | 
